Bioassay records: PubChem, several laboratories
Yeast lifespan up: compounds extending yeast replicative lifespan, primary screen, S. cerevisiae, OD615; actives 0.68% (n = 130,000); inhibition of the nicotinamide effect, % at 10 µM; S. cerevisiae growth with nicotinamide; deaD strain in restrictive glucose medium;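 active = inhibition above a set limit, placed 3 SD over the median of all compounds, cut at about 26% in these data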
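assay system = DeaD-strain S. cerevisiae | buffer or medium = restrictive glucose medium | reagent = 1.5 mM nicotinamide | compound = 10 µM single point, 0.25% DMSO | incubation = 48 h compound exposure at 30 °C, humidified | signal = OD615 measurement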
RAM inhibit: inhibitors of the yeast RAM network, primary screen, dse1pr::URA3 reporter, 5-FOA selection | S. cerevisiae dse1pr::URA3 reporter, 5-FOA growth OD615, 2 d; analog-sensitive cbk1-as2 kinase mutant strain | actives 1.8% (n = 190,000) | inhibition, % at 50 µM | AID 868, 2007;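 active = inhibition above a set limit, 3 SD over mean compound inhibition, cut at about 8.4% in these data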;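 note: inhibition rescues growth on 5-FOA so higher OD means more RAM inhibition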
Ins promoter up: insulin promoter activators in MIN6 cells, imaging, high-content screening, mouse beta cells | actives 0.3% (n = 190,000) | AID 1625, 2009 | z-score at 5 µM | MIN6 insulin promoter-GFP reporter; hits give high values;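 active = z-score above 3 at 5 µM with at least 500 cells counted in the well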
INS promoter inh: inhibitors of insulin promoter-driven GFP, primary screen, imaging, TRM-6 cells, eGFP reporter, cell count. inhibition, % at 2 µM. AID 1273, 2008. actives 0.9% (n = 130,000). reporter expression induced with tamoxifen;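 active = inhibition above the mean plus 3 SD, with well images judged a real hit on visual review, cut at about 60% in these data, passing the limit was not always enough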
BB579 growth dn: growth inhibitors of yeast BB579 in restrictive medium, primary screen, yeast lifespan-shortening project, S. cerevisiae; OD615, 48 h; inhibition, % at 10 µM; actives 0.51% (n = 140,000); AID 804, 2007;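 active = inhibition above a set limit, 3 SD over the mean compound inhibition, cut at about 44% in these data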
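Test system: DeaD yeast strain BB579 / Buffer or medium: restrictive glucose-based CSMM-D medium / Doses: single 10 µM dose / Schedule: 4 h cell preincubation, 48 h compound exposure, 30 °C humidified / Technique: culture absorbance at 615 nm / Controls: amphotericin B positive control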
Large screens that a line does not name were inactive. Shown are actives, neighbours in structure and some others; about 3.1% of the full set was active somewhere.

C=CCSc1nc2sc3c(c2c(=O)n1CC=C)CCc1ccccc1-3	none (no result: INS promoter inh)
O=c1c(-c2ccccc2)nc(-c2ccccc2)cn1O	BB579 growth dn 48.8
O=C(/C=C/c1cc([N+](=O)[O-])ccc1OC(F)F)NCc1ccc(F)cc1	RAM inhibit 8.7
Cc1nn(-c2ccccc2Cl)c(Cl)c1/C=N/Nc1cccc(C(=O)O)c1	none
CCn1c(Cc2ccccc2)nnc1SCC(=O)Nc1nc2ccccc2s1	none (no result: Ins promoter up)
CC1(C)CC(=O)C(N=Nc2ccc(S(=O)(=O)N3CCOCC3)cc2)=C(O)C1	none (no result: Yeast lifespan up, RAM inhibit, INS promoter inh, BB579 growth dn)
O=C(Nc1ccccc1C(F)(F)F)N1CCN(c2ccccn2)CC1	none (no result: Yeast lifespan up, INS promoter inh, BB579 growth dn)
Cc1ccc(Cn2ncc3c(N4CCN(c5ccccc5C)CC4)ncnc32)cc1	RAM inhibit 10
CCN(c1ccc(NS(=O)(=O)c2cc(Cl)ccc2Cl)cc1)C(C)C	INS promoter inh 69
CC(C)CCn1c(=O)c(C(=O)N/N=C/c2cccc(F)c2)c(O)c2ccccc21	Yeast lifespan up 38 (no result: INS promoter inh)
Cc1ccc(N=Nc2c(=O)[nH]n3c(C)cc(C)nc23)cc1	none (no result: Ins promoter up)
O=C(O)c1ccccc1-c1nc2ccccc2[nH]1	none (no result: Yeast lifespan up, INS promoter inh, BB579 growth dn)
Cc1ccc(SCCNC(=O)/C=C/c2cccc([N+](=O)[O-])c2)cc1	RAM inhibit 9.7
O=C(CN(c1ccc2c(c1)OCCO2)S(=O)(=O)c1ccccc1)NCc1ccc(Cl)cc1	none
CCOC(=O)c1nn(-c2cccc(Cl)c2)c(C)c1C(C)=O	INS promoter inh 92
CCOC(=O)CC(=O)CSc1nc2c(C)c(C)ccc2cc1C	none
NC(=O)NCCCC(=O)OCC(=O)c1ccc2ccccc2c1	none (no result: Yeast lifespan up, BB579 growth dn)
Cc1ccc(C(=O)C(c2ccccc2)N2Cc3ccccc3C2=N)cc1 (configuration not stated)	none (no result: Ins promoter up)
O=C(CCC(NC(=O)OCc1ccccc1)C(=O)OCC(=O)N1CCCCC1)OCC(=O)N1CCCCC1 (configuration not stated)	none
COc1ccc(/C=C/C(=O)N2CCN(C)CC2)cc1S(=O)(=O)N1CCCCC1	none (no result: Yeast lifespan up, INS promoter inh, BB579 growth dn)
O=C(NCc1ccc2c(c1)OCO2)c1ccc(NS(=O)(=O)c2ccc3c(c2)OCCO3)cc1	RAM inhibit 8.5 (no result: Ins promoter up)
c1ccc2c(c1)Cn1c-2nc2ccccc21	INS promoter inh 95
O=C1NCC2=C1C(c1ccc(Br)cc1)Nc1ccccc1N2 (configuration not stated)	Yeast lifespan up 92 (no result: Ins promoter up, INS promoter inh)
O=C(N/C(=C/c1cn(-c2ccccc2)nc1-c1ccccc1)C(=O)N1CCOCC1)c1ccc(Cl)cc1Cl	RAM inhibit 8.9
Cc1c(Cl)c(C(F)(F)F)nn1CC(=O)N1CCSCC1	INS promoter inh 100.0
O=C(CN1CCC(n2cnc3cc(F)ccc32)CC1)Nc1ccccc1Br	none (no result: Yeast lifespan up, BB579 growth dn)
CN(C)CCOCCOc1ccccc1-c1ccccc1	Ins promoter up 5
Cc1cc2ccccc2n1CCNC(=O)c1cccs1	none (no result: INS promoter inh)
Cc1ccc(C(=O)N(c2ccccc2)C2CC(C)N(C(=O)c3ccco3)c3ccccc32)cc1 (configuration not stated)	Yeast lifespan up 34
Cc1cc(O)cc2c1C(c1ccc(F)cc1)CC1(CC(C)(C)NC(=S)N1)O2 (configuration not stated)	none (no result: Yeast lifespan up, INS promoter inh, BB579 growth dn)
Cn1ccc(=S)c2ccccc21	INS promoter inh 88.9 (no result: Yeast lifespan up, Ins promoter up, BB579 growth dn)
C=CCn1c(SCC(=O)c2c(C)[nH]c3ccccc23)nnc1-c1ccncc1	none (no result: Yeast lifespan up, INS promoter inh, BB579 growth dn)
CCOC(=O)C1(C)C=C(Nc2ccc(OCC)cc2)C(=O)N1c1ccccc1 (configuration not stated)	none (no result: INS promoter inh)
COc1ccc(CNC(=O)c2ccccc2C(=O)O)cc1	none (no result: INS promoter inh)
CCOC(=O)c1c(CSC(=N)N)n(-c2ccc(C)cc2)c2cc(Br)c(OC(C)=O)cc12	RAM inhibit 11.0 (no result: Ins promoter up)
Cc1csc(NC(=O)CN(C)S(=O)(=O)c2cccc3cccnc23)n1	Ins promoter up 3 (no result: INS promoter inh)
CCCCC1C(=O)CC[C@H]2[C@@H]1CC(=O)[C@@H]2C/C=C\CCCC(=O)O (some centres not stated)	Yeast lifespan up 50 (no result: Ins promoter up)
CC1(C)CC(=O)C2=C(C1)OC1=C(C(=O)CC(C)(C)C1)C2c1ccc(O)cc1O	Yeast lifespan up 42
CC(=O)c1cccc(NC(=O)Nc2ccc3c(c2)N(C)C(=O)CS3)c1	RAM inhibit 8.5
CC1(C)CC(=NOC(=O)c2ccccc2)CC(C)(C)N1O	BB579 growth dn 74
O=C(c1ccco1)N(Cc1cccc([N+](=O)[O-])c1)c1ccc(Br)cc1	RAM inhibit 9.3 (no result: Yeast lifespan up, INS promoter inh, BB579 growth dn)
CCCCCCCC#Cc1ccccc1/C=N/S(=O)c1ccc(C)cc1 (configuration not stated)	Yeast lifespan up 36
COc1ccccc1CN1C2CCCC1CC(NC(=O)/C=C/c1ccccc1)C2 (configuration not stated)	none (no result: Yeast lifespan up, BB579 growth dn)
O=C(CN(Cc1cccs1)C(=O)CNS(=O)(=O)c1ccccc1)NC1CCCC1	none (no result: Yeast lifespan up, INS promoter inh, BB579 growth dn)
Cc1ccc(C)c(OCC(=O)N2CCOCC2)c1	INS promoter inh 89
COc1ccc2[nH]c(=O)c(CN(Cc3cccnc3)C(=O)Nc3ccccc3)cc2c1	none
O=c1c2cccc3c(N4CCOCC4)ccc(c32)c2nc3ccccc3n12	Ins promoter up 9.8 (no result: Yeast lifespan up, RAM inhibit, INS promoter inh, BB579 growth dn)
CCOC(=O)N1CCC(NC(=O)c2cc(C(=O)NC3CCN(Cc4ccccc4)CC3)ccc2CO)CC1	none (no result: Yeast lifespan up, Ins promoter up, BB579 growth dn)
CCC(=O)Nc1ccccc1Sc1ncnc2scc(-c3ccccc3)c12	Yeast lifespan up 61.9
O=C(N[C@@H](Cc1ccccc1)C(=O)OCc1ccccc1)c1nc[nH]c1C(=O)NCc1ccccc1	RAM inhibit 9.2 (no result: Yeast lifespan up, INS promoter inh, BB579 growth dn)
COc1ccc(CC2(CO)CCN(CC3=CC[C@H]4C[C@@H]3C4(C)C)CC2)cc1	none (no result: Yeast lifespan up, INS promoter inh, BB579 growth dn)
COC(=O)c1cccc(NC(=S)Nc2ccccc2Cl)c1	none (no result: Yeast lifespan up, RAM inhibit, INS promoter inh, BB579 growth dn)
CC(C)Cc1nc(N2CCN(C(=O)c3ccco3)CC2)c(C#N)c2c1CCC2	RAM inhibit 9.2
O=C(c1cnn2c(C(F)(F)F)cc(-c3ccc(Br)cc3)nc12)N1CCOCC1	none
O=C(O)CCc1ccc(-c2cccs2)n1CCc1ccccc1	RAM inhibit 9.5 (no result: Yeast lifespan up, INS promoter inh, BB579 growth dn)
O=C(COC(=O)Cc1c(Cl)cccc1Cl)Nc1ccc(OC(F)(F)F)cc1	none
O=C(O)CCCCCNC(=O)Cn1nnc2ccccc2c1=O	none (no result: Yeast lifespan up, RAM inhibit, INS promoter inh, BB579 growth dn)
CCCCNC(=O)CCc1nc2cccnc2n1Cc1ccc(OC)cc1	INS promoter inh 83 (no result: Ins promoter up)
CCN(CC)S(=O)(=O)c1cc(NS(=O)(=O)c2cccc(Cl)c2Cl)ccc1C	RAM inhibit 10
O=c1[nH]c(=O)n(Cc2ccco2)c2c1C(C(F)(F)F)(C(F)(F)F)N=C(c1ccc(F)cc1)N2	RAM inhibit 8.8
